Assay outcomes: PubChem BioAssay, Columbia University Molecular Screening Center
The sample as a whole holds a higher share of hits than the screen did.
INS promoter act: TRM-6 insulin promoter activation; TRM-6 cells (human fetal islet line), insulin promoter eGFP reporter, imaging; plate-scaled: unstimulated 0, stimulated control 100; activation, % at 2 µM; hit rate 0.81% among 130,000; AID 1296;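 active means activation at 2 µM above a set limit, confirmed on inspection of the cell images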;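 further: share of cells whose green reporter signal exceeds an intensity cutoff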
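test system = TRM-6 insulin promoter–eGFP reporter cells | benchmarks = stimulated versus unstimulated wells as plate controls | read-out basis = percent cells above green-intensity threshold, converted to percent activation versus plate controls | detection = fixed-cell fluorescence microscopy, eGFP plus Hoechst | incubation = tamoxifen pre-incubation 15 h overnight, then compound exposure 48 h at 37 °C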
An asterisk follows results filed as active; + = active, no number; [ ] = remark or other dose.

SMILES	INS promoter act
O=C(CCCN1C(=O)c2ccccc2C1=O)NC1=NCCS1	0
CCCOc1ccc(C(=O)NCC(C)(C)N2CCOCC2)cc1	0
Cn1ncc(Cl)c1C(=O)Nc1ccc(Cl)cn1	0
O=C(Oc1ccc(C(=S)N2CCOCC2)cc1)c1ccccc1	-6
O=C(O)c1ccccc1C(=O)c1ccc(Br)s1	2
COc1ccc(-n2c(O)c(Cc3ccccc3)c(=O)n3nc(-c4ccccc4)c(=O)cc23)cc1	-10
COc1ccc(/C=C/C(=O)NCCOc2ccc(C)cc2)cc1	-7
CC1CC(C)CN(C(=O)Cn2c(SCC(=O)N3CCc4ccccc4C3)nc3ccccc32)C1 (centres undefined)	107
CCOCC(=O)Nc1ccc(S(=O)(=O)NCCc2ccccc2)cc1	-5
Cc1cc(F)c(F)c(C(=O)N2C(C)CCCC2C)c1Cl (centres undefined)	110
CCCn1c(OC)nc2c1c(=O)n(C)c(=O)n2C	0
O=C(Nc1nc2ccccc2[nH]1)c1cc2ccccc2o1	0
COc1ccc(CCNC(=O)C2CCCN(c3nn4c(=O)cc(C)nc4s3)C2)cc1OC (centres undefined)	3
CCC(C)c1ccccc1NC(=O)COC(=O)c1ccc2[nH]c3c(c2c1)CCCC3 (centres undefined)	0
Cc1cc(NS(=O)(=O)c2ccc(NC(=O)CCCOc3ccc(Cl)cc3)cc2)no1	127*
CCC(C)N1C(=O)/C(=C/c2c(NCCCOC(C)C)nc3c(C)cccn3c2=O)SC1=S (centres undefined)	164*
Cc1ccc(Oc2ncccc2/C=N/OCc2ccc(Cl)c(Cl)c2)cc1	-3
Cc1ccc(CNC(=O)C(Cc2ccccc2)NS(=O)(=O)c2cccs2)cc1 (centres undefined)	96*
CCOC(=O)c1cc(C)n(CCc2ccccc2)c1C	-3
COc1ccc(CCN=C(N)NS(=O)(=O)c2cccs2)cc1	0
CCN1CCN(c2nc(Nc3cccc(C)c3)nc(N)c2[N+](=O)[O-])CC1	8
Cc1ccccc1C(=O)O/N=C(\N)c1ccncc1	508*
COc1ccccc1C(C)NC(=O)CCOc1cccc(C)c1 (centres undefined)	-8
COc1ccc(NS(=O)(=O)c2cc(N/C(=N\S(=O)(=O)c3ccccc3)c3ccc(F)cc3)ccc2Cl)cc1	76*
CSc1nnc(-c2cnccn2)n1CCCN1CCCC1=O	6
SMILES	INS promoter act
O=C1CCCC2=C1C(c1cccc(O)c1)c1c(ccc3ncccc13)N2 (centres undefined)	7
COc1cccc(NC(=O)N(CCCN2CCOCC2)C(C)c2cc3ccccc3o2)c1 (centres undefined)	-10
Cc1cccc(NC(=O)C2CCCN(S(=O)(=O)c3cccc4nsnc34)C2)c1 (centres undefined)	0
C=CCNC(=O)CN(c1cccc(Br)c1)S(C)(=O)=O	3
CCC(=O)N/C(=N/c1nc(C)cc(C)n1)Nc1cccc(OC)c1	-7
COc1cc(C(=O)NCc2nnc(SCC(=O)Nc3nc4ccccc4s3)o2)cc(OC)c1OC	4
CCOC(=O)c1c(C)oc2ccc(NS(=O)(=O)c3ccc4c5c(cccc35)C(=O)N4)cc12	506*
COC(=O)CN(c1ccc(OCc2ccccc2)cc1)S(C)(=O)=O	7
CC(C)C(=O)Nc1ccc(C(=O)c2ccccc2)cc1	0
Cc1ccc(C(=O)N2CCN(C(=O)CN3CCOCC3)C2)cc1	-4
CCC(C)(C(=O)NC1CCCCC1)N(Cc1cccs1)C(=O)c1ccccn1 (centres undefined)	107
CCCC(=O)Nc1ccc(Cl)c(NC(=O)c2cccnc2Cl)c1	3
CCOC(=O)c1cc(C(C)(C)C)oc1CN	-7
CCN(CC)CC(=O)N1c2ccccc2Sc2ccc(Cl)cc21	262
CCCNC(=O)CN1C(=O)NC(CCc2ccccc2)C1=O (centres undefined)	-73
COc1ccc(N(C(C)=O)S(=O)(=O)c2cccs2)cc1	506*
COc1ccc(CNC(=O)C(c2cccs2)N(Cc2ccco2)C(=O)Cc2cccs2)cc1 (centres undefined)	284
C=CCOc1c(Br)cc(/C=N/Nc2ccc(C(=O)O)cc2)cc1OCC	107
COCCNC(=O)/C=C/c1c(Cl)cccc1Cl	-71
COc1ccc(-c2nnn(CC(=O)NCc3ccccc3)n2)cc1OC	277
O=C(NCC1CCCO1)C(=O)NCC(c1ccco1)N1CCN(c2ccccc2)CC1 (centres undefined)	-3
Cc1ccc(C2CC(=O)c3cnn(-c4nc(C)cc(C)n4)c3C2)cc1 (centres undefined)	131
CC1CN(c2snnc2C=C2C(=O)OC(C)(C)OC2=O)CC(C)O1 (centres undefined)	0
CC1=C(CC/C(C)=N/NC(N)=S)C(C)(C)CCC1	176
CCCCn1c(N)c(N(CC)C(=O)c2cccc(OC)c2)c(=O)[nH]c1=O	-8
SMILES	INS promoter act
COCCCN1C(=O)c2ccc(C(=O)O)cc2C1=O	347
CSc1nnc(-c2cc(C)on2)n1-c1ccccc1	8
COc1cccc(-c2nnc(SCC(N)=O)n2-c2ccc(Cl)cc2)c1	0
CC(C)OC(=O)CN1C(=O)S/C(=C/c2ccc(N3CCCCC3)o2)C1=O	170*
CCOc1ccc(S(=O)(=O)NCC(=O)N(C)Cc2cccnc2)cc1	79*
Cc1cc(NC(=O)c2cnn3c(C(F)(F)F)cc(-c4ccccc4)nc23)no1	429*
O=C(C1CC1)N(CCN(Cc1ccccc1)C(=O)C1CC1)Cc1ccccc1	250*
Cc1nnc(SCC(=O)Nc2ccc(Cl)cn2)s1	5
CN(C)c1ccc(/C=C/C(O)=C2/C(=O)N(C)C3(C)CC2c2ccccc2O3)cc1 (centres undefined)	64
N#CC(c1nc2ccccc2nc1N1CCCC1)S(=O)(=O)c1cccs1 (centres undefined)	6
O=C(CN1C(=O)c2cccc3cccc1c23)N1CCN(Cc2ccc3c(c2)OCO3)CC1	500*
CNC(=O)CSCc1c(F)cccc1Cl	-81
CCc1cccc(NC(=O)C2CCCC2)c1	-5
CCN(C(=O)c1cc(Cl)ccc1OC)c1ccccc1C	543*
COc1ccc(-n2nc3c(N)n[nH]c3cc2=O)cc1	6
CCCCCCN1C=CC(=C/C=C(\C#N)C(=O)OCC)C=C1	133*
CCc1nc(N)c(C#N)c(-c2cccc3ccccc23)c1C	0
O=C1C2CC=CCC2C(=O)N1c1ccc(NCCc2ccc(O)cc2)c([N+](=O)[O-])c1 (centres undefined)	114
Cc1ccc(C(=O)C(OC(=O)CNC(=O)c2ccc(Cl)cc2)c2ccccc2)cc1 (centres undefined)	3
COC(CNC(=O)c1c[nH]c2ccc(S(=O)(=O)N3CCC4(CC3)OCCO4)cc2c1=O)OC	400*
COc1ccccc1NC(=S)NNC(=O)c1ccccc1Br	10
O=C(Nc1nccs1)c1cccc(NC(=O)c2ccco2)c1	-93
CCCC(=O)C1=C(O)C(C(=O)OC)C(C)(C)CC1=Nc1cccc2ccccc12 (centres undefined)	106
CCOC(=O)N1CCC(N(CCN(C)C)C(=S)Nc2cc(C)cc(C)c2)CC1	-7
N#C/C=C(/N)N1CCN(c2ccc(Cl)c(Cl)c2)CC1	-3
SMILES	INS promoter act
c1cc2c(cc1CN1CCOCC1)OCO2	3
CCC(C)(C(=O)NC1CCCC1)N(Cc1cccs1)C(=O)Cc1cccs1 (centres undefined)	83*
Cc1cc([N+](=O)[O-])nn1CC(=O)NCc1ccco1	0
COc1ccc2c(c1)c(C(=O)N/N=C/c1ccc(OC)c(OC)c1)c(C)n2C	2
CS(=O)(=O)N(CC(=O)N1CCN(c2ccc(F)cc2)CC1)c1ccc(F)c(Cl)c1	0
CC1NC(=S)N(C2CCCCC2)C1=O (centres undefined)	7
Cc1cccc(-c2csc(N)c2C(=O)OC(C)C)c1	6
C/C(CC(=O)NCc1ccc(F)cc1)=N\NC(N)=S	0
